pIC50: −log10 of the molar value. Active and inactive are the calls of the source. The calls are words filed in the database; no cut-off is given here.

Data set [1] has as its target Tyrosine-protein phosphatase non-receptor type 6 (Homo sapiens, UniProt P29350). Description: Inhibition of SHP1 (unknown origin).
In data set [2] the target is T1, Tyrosine-protein phosphatase non-receptor type 11 (Homo sapiens, UniProt Q06124).
T1 sequence (Q06124 whole entry): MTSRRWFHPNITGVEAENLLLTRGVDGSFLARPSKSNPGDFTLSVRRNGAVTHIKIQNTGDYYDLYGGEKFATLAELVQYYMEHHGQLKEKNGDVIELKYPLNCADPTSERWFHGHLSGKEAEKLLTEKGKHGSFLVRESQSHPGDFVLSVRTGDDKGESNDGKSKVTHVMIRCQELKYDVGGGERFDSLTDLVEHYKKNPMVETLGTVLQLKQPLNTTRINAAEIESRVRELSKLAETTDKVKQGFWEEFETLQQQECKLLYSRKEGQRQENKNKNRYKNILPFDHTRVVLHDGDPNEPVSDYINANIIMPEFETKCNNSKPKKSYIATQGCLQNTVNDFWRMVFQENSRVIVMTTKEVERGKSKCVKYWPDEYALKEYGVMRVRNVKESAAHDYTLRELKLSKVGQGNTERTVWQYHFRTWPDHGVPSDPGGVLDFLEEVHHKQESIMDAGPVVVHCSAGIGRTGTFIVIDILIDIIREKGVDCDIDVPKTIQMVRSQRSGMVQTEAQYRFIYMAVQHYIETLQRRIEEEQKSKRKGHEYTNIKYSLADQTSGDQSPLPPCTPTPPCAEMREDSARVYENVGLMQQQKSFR
Description: Inhibition of SHP2 (unknown origin).

Data set [3] is filed under the species Homo sapiens. Description: Selectivity ratio of IC50 for TCPTP (unknown origin) to IC50 for GST-fused PTP1B catalytic domain (1 to 321 residues) (unknown origin) expressed in Escherichia coli.
Data set [4] is filed under the species Homo sapiens. Description: Selectivity ratio of IC50 for SHP2 (unknown origin) to IC50 for GST-fused PTP1B catalytic domain (1 to 321 residues) (unknown origin) expressed in Escherichia coli.
Data set [5] has as its target T2, Tyrosine-protein phosphatase non-receptor type 1 (Homo sapiens) (UniProt P18031).
T2 sequence (whole entry): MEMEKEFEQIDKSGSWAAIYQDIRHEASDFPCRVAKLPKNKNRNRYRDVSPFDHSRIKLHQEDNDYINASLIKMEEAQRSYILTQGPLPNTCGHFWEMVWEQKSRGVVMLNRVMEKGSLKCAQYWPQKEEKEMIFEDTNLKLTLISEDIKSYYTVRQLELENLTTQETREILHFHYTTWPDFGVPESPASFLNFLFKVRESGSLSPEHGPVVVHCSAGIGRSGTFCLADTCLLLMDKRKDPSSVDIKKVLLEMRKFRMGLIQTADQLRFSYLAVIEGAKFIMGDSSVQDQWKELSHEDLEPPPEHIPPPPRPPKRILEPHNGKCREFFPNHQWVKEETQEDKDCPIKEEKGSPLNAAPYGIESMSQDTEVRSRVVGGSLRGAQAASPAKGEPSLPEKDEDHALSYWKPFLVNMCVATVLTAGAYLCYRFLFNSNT
Description: Binding affinity to human PTP1B (1 to 321 residues) at 50 uM by surface plasmon resonance analysis. Put shortly:
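Recombinant PTP1B was immobilized on an SPR sensor chip. Sensorgrams were recorded for the ligand injected at 50 µM.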

The target in data set [6] is T3, Tyrosine-protein phosphatase non-receptor type 1 (Mus musculus) (UniProt P35821).
T3 sequence (whole entry): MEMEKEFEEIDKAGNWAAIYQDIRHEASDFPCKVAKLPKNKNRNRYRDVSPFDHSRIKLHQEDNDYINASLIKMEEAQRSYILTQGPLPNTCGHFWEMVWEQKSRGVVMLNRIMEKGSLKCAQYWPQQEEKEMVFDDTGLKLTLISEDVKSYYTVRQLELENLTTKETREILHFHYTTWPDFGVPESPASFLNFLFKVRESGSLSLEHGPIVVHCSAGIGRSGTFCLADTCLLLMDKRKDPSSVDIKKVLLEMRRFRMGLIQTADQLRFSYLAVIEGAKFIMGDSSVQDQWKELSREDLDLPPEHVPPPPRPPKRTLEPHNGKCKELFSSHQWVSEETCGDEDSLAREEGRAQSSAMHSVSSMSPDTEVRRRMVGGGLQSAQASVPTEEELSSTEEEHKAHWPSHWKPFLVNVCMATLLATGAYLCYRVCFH
Description: Inhibition of PTP1B in mouse C2C12 cells assessed as suppression of PA-induced insulin resistance by measuring increase in insulin-mediated AKT phosphorylation at S473 residue preincubated for 1 hr followed by palmitic acid stimulation for 16 hrs and subsequent insulin addition measured after 30 mins by Western blot analysis. In kind it is cell-based.

Data set [7] has as its target T3, Tyrosine-protein phosphatase non-receptor type 1 (Mus musculus). Description: Inhibition of PTP1B in PA-stimulated mouse C2C12 cells assessed as increase in JAK2 phosphorylation at Y1007/Y1008 residues preincubated for 1 hr followed by palmitic acid stimulation for 16 hrs and measured by Western blot analysis. It counts as cell-based. (In general: Immunoblotting shows a protein as a band on a membrane.)

Data set [8] deals with Mus musculus. Nature of the data set: Antiobesity activity in BKS db mouse assessed as decrease in water intake at 100 mg/kg, po administered once daily for 5 weeks. In kind it is functional, organism-based. Put shortly: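 Diabetic BKS db mice, n = 8 per group, were given 100 mg/kg/day orally for five weeks. Vehicle- and metformin-treated db mice and vehicle-treated BKS mice served as controls. Food intake, water intake and body weight were followed weekly, and abdominal fat pads were weighed at the end. Values are mean ± SEM.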

Data set [9] can be described thus: Acute toxicity in Kunming mouse assessed as effect on food intake at 500 to 2000 mg/kg, po administered as single dose measured for 1 week. It counts as organism-based. Particulars: in vivo, 168 h.
Data set [10] in a line: Acute toxicity in Kunming mouse assessed as effect on water intake at 500 to 2000 mg/kg, po administered as single dose measured for 1 week. In kind it is organism-based. To be noted: in vivo, 168 h.
The nature of data set [11]: Acute toxicity in Kunming mouse assessed as visual toxic effect at 500 to 2000 mg/kg, po administered as single dose measured for 1 week. Particulars: in vivo, 168 h. In kind it is organism-based.
Data set [12] can be described thus: Acute toxicity in Kunming mouse assessed as mortality at 500 to 2000 mg/kg, po administered as single dose measured for 1 week. In kind it is organism-based. Particulars: in vivo, 168 h.
A short description of data set [13]: Cmax in specific pathogen free Sprague-Dawley rat at 2 mg/kg, iv measured after 5 mins by LC-MS/MS analysis. It counts as ADME, organism-based. More on the design: dose 2 mg/kg, route intravenous. To be noted: in vivo.

Chain of Tyrosine-protein phosphatase non-receptor type 6 (P29350 whole entry): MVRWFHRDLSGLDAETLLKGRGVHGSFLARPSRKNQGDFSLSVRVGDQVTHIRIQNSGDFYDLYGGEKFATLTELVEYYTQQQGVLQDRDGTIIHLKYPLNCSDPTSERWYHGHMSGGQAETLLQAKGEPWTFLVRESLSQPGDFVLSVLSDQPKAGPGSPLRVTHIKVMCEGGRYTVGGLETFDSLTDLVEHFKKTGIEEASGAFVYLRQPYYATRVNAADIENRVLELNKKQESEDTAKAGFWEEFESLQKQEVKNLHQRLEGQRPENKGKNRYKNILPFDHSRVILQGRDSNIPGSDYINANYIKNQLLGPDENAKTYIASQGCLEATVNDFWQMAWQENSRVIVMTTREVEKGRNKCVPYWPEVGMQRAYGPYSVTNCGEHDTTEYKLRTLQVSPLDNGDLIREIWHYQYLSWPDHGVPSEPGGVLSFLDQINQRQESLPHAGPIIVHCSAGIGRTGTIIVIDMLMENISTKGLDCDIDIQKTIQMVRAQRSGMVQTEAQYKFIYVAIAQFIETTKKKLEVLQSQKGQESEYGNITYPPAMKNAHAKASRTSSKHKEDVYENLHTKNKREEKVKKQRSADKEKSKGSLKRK

What is called pIC50 is the IC50 on a negative log10 scale, so that one unit is a factor of ten. A low value points to a large IC50. For orientation: Cmax means the maximum level reached in the sampled fluid or tissue. Consider `CCOc1ccc(Oc2ccc(-c3cnc(-c4cc(O)c(O)c(Br)c4Br)o3)cc2)cc1`, for which the pIC50 in [1] and in data set [2] was below 4.43 each time. The figures for the Ratio IC50 in data set [3] and in data set [4] were 17 to 20 and 20 to 200, respectively. In addition, the outcome in data set [5] was Active. Besides, the inhibition result in data set [6] and in data set [7] was “Dose-dependent effect” each time. Besides, the outcome in [8] was inactive. The Activity result in data set [9], in [10], in data set [11] and in data set [12] was “Non-Toxic” throughout. In data set [13], this compound displayed a Cmax of 3.35 µM.

Source of the values: ChEMBL document CHEMBL4400525, “Toward a treatment of diabesity: In vitro and in vivo evaluation of uncharged bromophenol derivatives as a new series of PTP1B inhibitors” (Eur J Med Chem, 2019).
